Source: PubChem (Johns Hopkins Ion Channel Center)
Sampled rows, rich in hits. Any-hit rate of the full collection: about 3.5%.
MrgX1 antag = blocks BAM8-22 activation of human MrgX1 receptor. Q96LB2. MRGX1-HEK293 calcium flux, Fluo-4, BAM8-22 antagonism; hits give low values. B-score at 10 µM. 310,000 compounds, 1.3% hits;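 active means calcium-response B-score plate-corrected more than 3 library SD below zero, starting fluorescence within 5 deviations, no agonist response on first addition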;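 further: peak minus trough fluorescence over baseline after final BAM8-22 challenge near maximal dose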
Target sequence (Q96LB2 whole entry, looked up): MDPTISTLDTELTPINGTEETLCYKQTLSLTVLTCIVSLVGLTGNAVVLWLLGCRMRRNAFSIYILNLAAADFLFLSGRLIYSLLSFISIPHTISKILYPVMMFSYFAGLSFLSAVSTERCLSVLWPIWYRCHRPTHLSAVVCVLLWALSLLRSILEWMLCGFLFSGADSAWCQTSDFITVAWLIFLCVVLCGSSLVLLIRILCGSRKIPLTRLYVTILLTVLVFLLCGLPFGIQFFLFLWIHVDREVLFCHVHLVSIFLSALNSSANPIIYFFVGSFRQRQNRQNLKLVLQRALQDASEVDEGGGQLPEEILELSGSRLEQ
MrgX1 agonist = agonists of human MrgX1 receptor. B-score at 10 µM. Q96LB2. 310,000 compounds, 0.44% hits. MrgX1-HEK293 cells, Fluo-4 calcium fluorescence, agonist mode; hits give high values;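 active means calcium response B-score plate-corrected fluorescence ratio at least 3 library SD, with starting fluorescence B-score inside 5 SD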
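Material: MrgX1-expressing HEK293 cells / Dosing: compound as first of three additions / Incubation: overnight seeding, then 1 h dark dye loading / Signal: Fluo-4 NW calcium fluorescence / Evaluation: B-scored fluorescence response ratio / Benchmarks: positive and negative control wells on each plate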
RGS4 act = potentiators or activators of RGS4. HEK293 M3R/inducible RGS4, carbachol calcium flux Fluo4; hits give low values. AID 463111. B-score at 10 µM. 310,000 compounds, 0.92% hits;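 active means B-score of the integrated calcium signal more than 4 SD below the library mean, with starting fluorescence not abnormally high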;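 further: negative B-score means reduced calcium response which marks RGS4 activation or potentiation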
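Material: M3R-expressing HEK293 line, RGS4 induced by doxycycline | Schedule: Overnight RGS4 induction, 30 min dye load 37 °C, 20 min compound RT | Measured by: Fluo4 fluorescence kinetic imaging of calcium | Read-out: Integrated calcium ratio converted to B score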
MrgX1 allo act = human MrgX1 positive allosteric modulation, primary screen. 310,000 compounds, 0.63% hits. B-score at 10 µM. AID 588675. MrgX1-HEK293, Fluo-4 calcium flux, FDSS; hits give high values;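 active means plate-corrected calcium response at least 3 library SD above typical, normal starting fluorescence, not activating the receptor alone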;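 further: compound read alongside a low EC10 to EC30 dose of BAM8-22 agonist; peak minus trough fluorescence over baseline measured at the second addition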
RGS4 block = human RGS4 inhibition; P49798; HEK293 M3R/RGS4 inducible, Fluo-4 calcium flux; hits give high values; triggered by carbachol at its EC20; B-score at 10 µM; 310,000 compounds, 0.45% hits; AID 463165;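 active means B-score, a plate-corrected calcium signal, over three deviations above library mean, with baseline fluorescence within five deviations of library mean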;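 further: RGS4 expression induced by doxycycline in cells with stable M3 receptor; B-score is computed from the integrated fluorescence ratio over baseline after carbachol; higher B-score means a larger calcium signal and so more RGS4 inhibition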
Target sequence (P49798 whole entry, looked up): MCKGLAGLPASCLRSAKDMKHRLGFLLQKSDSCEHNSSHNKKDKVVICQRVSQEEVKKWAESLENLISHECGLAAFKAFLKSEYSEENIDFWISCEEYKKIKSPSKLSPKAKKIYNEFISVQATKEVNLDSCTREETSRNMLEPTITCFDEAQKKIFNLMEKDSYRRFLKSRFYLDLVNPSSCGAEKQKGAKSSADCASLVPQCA
MrgX1 ant reconf = reconfirmed antagonist of human MrgX1 receptor signaling. shares compounds with MrgX1 antag. MrgX1-HEK293, BAM8-22 calcium flux, Fluo-4; hits give low values. remaining BAM8-22 calcium response % of control (hits give low values), % at 10 µM. 2,300 compounds, 19% hits. AID 602420;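 active means remaining agonist calcium response no higher than 100% minus 3 SD of agonist-only control wells, with starting fluorescence near control levels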;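 further: agonist BAM8-22 given at a near maximal EC90 to ECmax level; peak minus minimum fluorescence divided by baseline after agonist addition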
HEK293 Ca flux = MrgX1 antagonist counter-screen hit in parental HEK293 cells | 4,000 compounds, 2% hits | fluorescence ratio F(max-min)/F0 at 10 µM | shares compounds with MrgX1 antag | Fluo-4 calcium fluorescence, FDSS | AID 624111;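 active means duplicate-averaged calcium fluorescence ratio at least three times the standard deviation of buffer wells, a nonspecific response in parental cells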
HEK293 Ca counter = counter-screen for MrgX1 allosteric activators: effect in parental HEK293 cells | shares compounds with MrgX1 antag | fluorescence ratio F(max-min)/F0 at 10 µM | AID 624114 | parental HEK293 calcium flux, Fluo-4 fluorescence ratio; hits give high values | 4,000 compounds, 0.4% hits;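 active means calcium fluorescence ratio, averaged over duplicates, at least 3 SD of the buffer-well ratio, meaning a nonspecific response in receptor-free cells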;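 further: untransfected parental HEK293 lacking MrgX1 used as counterscreen for MrgX1 allosteric activators; fluorescence change taken during the second addition on a kinetic imager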
HEK293 Ca cntr2 = MrgX1 activator counter-screen hit in parental HEK293 cells; shares compounds with MrgX1 antag; Fluo-4 calcium fluorescence (FDSS); hits give high values; fluorescence ratio F(max-min)/F0 at 10 µM; 4,000 compounds, 8.7% hits;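 active means calcium fluorescence ratio at least three times the spread of buffer wells, meaning a non-specific response in parental cells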
Large screens that a line does not name were inactive (follow-up assays come after a bar, where shown).

N#C/C(=C/c1cn[nH]c1-c1ccc(Br)cc1)C(=O)O	none
COc1ccc2c(c1)c(C(O)CN1CCN(Cc3ccc4c(c3)OCO4)CC1)c(C)n2C (stereo not drawn)	none
N#CCSc1nnc(C2CCCCC2)n1Cc1ccccc1	MrgX1 antag -7.1 | MrgX1 ant reconf inactive | HEK293 Ca flux inactive | HEK293 Ca counter inactive | HEK293 Ca cntr2 inactive
COc1ccc2nc(-c3ccc(F)cc3)sc2c1	MrgX1 antag -4.57 | MrgX1 ant reconf inactive | HEK293 Ca flux inactive | HEK293 Ca counter inactive | HEK293 Ca cntr2 inactive
CCOC(=O)c1ccc(NC(=O)CN(c2ccc(C)cc2)S(=O)(=O)c2c(C)n[nH]c2C)cc1	MrgX1 antag -6.2 | MrgX1 ant reconf inactive | HEK293 Ca flux inactive | HEK293 Ca counter inactive | HEK293 Ca cntr2 51.9
COc1ccc(S(=O)(=O)N2CCN(C(=O)c3ccc([N+](=O)[O-])o3)CC2)cc1	none
CCOc1ccc(-c2nnn(CC(=O)c3cc(OC)ccc3OC)n2)cc1	MrgX1 antag -4.68 | MrgX1 ant reconf 81.1% | HEK293 Ca flux inactive | HEK293 Ca counter inactive | HEK293 Ca cntr2 inactive
[O-][n+]1c2ccc3nonc3c2nn1-c1ccccc1Cl	none
O=c1c2ccccc2nc(COc2ccccc2)n1/N=C/c1c[nH]c2ccccc12	none
O=C(COc1ccccc1)Nc1nnc(-c2ccccc2Cl)o1	MrgX1 antag -7.89 | MrgX1 ant reconf inactive | HEK293 Ca flux inactive | HEK293 Ca counter inactive | HEK293 Ca cntr2 inactive
O=C(Nc1ccc(NC(=O)c2cccs2)cc1)c1cccnc1	MrgX1 antag -5.79 | MrgX1 ant reconf inactive | HEK293 Ca flux inactive | HEK293 Ca counter inactive | HEK293 Ca cntr2 inactive
COc1ccc(-c2csc(NC(=O)CSc3n[nH]c(N)n3)n2)cc1	none
COc1ccc(C(=O)Nc2nc(C)c(C(=O)N(C)C)s2)cc1OC	MrgX1 antag -8.66 | MrgX1 ant reconf inactive | HEK293 Ca flux inactive | HEK293 Ca counter inactive | HEK293 Ca cntr2 inactive
N=c1n(Cc2ccccc2)c2ccccc2n1CC(O)c1ccccc1 (stereo not drawn)	MrgX1 antag -5.58 | MrgX1 ant reconf inactive | HEK293 Ca flux inactive | HEK293 Ca counter inactive | HEK293 Ca cntr2 inactive
Cc1cc(C)c(C#N)c(SCCN2CCOCC2)n1	none
Cc1c(C(=O)N/N=C/c2ccoc2)cccc1[N+](=O)[O-]	none
O=C(Cn1c(C(F)(F)F)nc2ccccc21)Nc1ccccc1N1CCOCC1	MrgX1 antag -9.3 | MrgX1 ant reconf inactive | HEK293 Ca flux inactive | HEK293 Ca counter inactive | HEK293 Ca cntr2 inactive
COc1ccc(/C=N/n2c(N)nc3ccccc32)cc1OC	MrgX1 antag -8.56 (no result: RGS4 act, RGS4 block) | MrgX1 ant reconf inactive | HEK293 Ca flux inactive | HEK293 Ca counter inactive | HEK293 Ca cntr2 inactive
O=[N+]([O-])c1ccc(Nc2ccccc2)c2nonc12	none
COc1ccc(OCC(=O)Nc2ccc(Cl)cc2)cc1	MrgX1 antag -4.96 | MrgX1 ant reconf inactive | HEK293 Ca flux inactive | HEK293 Ca counter inactive | HEK293 Ca cntr2 inactive
COc1ccc2[nH]c(=O)c(CN(c3ccc(C)c(C)c3)S(C)(=O)=O)cc2c1	MrgX1 antag -4.5 | MrgX1 ant reconf inactive | HEK293 Ca flux inactive | HEK293 Ca counter inactive | HEK293 Ca cntr2 inactive
CCOC(=O)c1cc([N+](=O)[O-])sc1NC(=O)c1ccc(S(=O)(=O)N2CC3(C)CC2CC(C)(C)C3)cc1 (stereo not drawn)	MrgX1 antag -11.1, RGS4 act -9.09 | MrgX1 ant reconf inactive | HEK293 Ca flux 0.478 | HEK293 Ca counter inactive | HEK293 Ca cntr2 inactive
CC(C)C(=O)Nc1c2c(nn1-c1ccc(F)cc1)CSC2	none
